Test results: ChEMBL document CHEMBL2424580, “Radiosynthesis of N-(4-chloro-3-[(11)C]methoxyphenyl)-2-picolinamide ([(11)C]ML128) as a PET radiotracer for metabotropic glutamate receptor subtype 4 (mGlu4)” (Bioorg Med Chem, 2013); call rule not given here

Experiments:
[1] = Drug uptake in Sprague-Dawley rat olfactory bulb at 24.1 MBq, iv measured within 20 mins by PET analysis; assay type: ADME, organism-based; conditions: in vivo
Summary of the method: (§1)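 Male Sprague Dawley rats (300–500 g) under isoflurane/nitrous oxide anesthesia, with radioligand given via tail-vein catheter in 10% ethanol/saline. Dynamic small-animal PET ran for 60 min from injection (frames 18×10″, 14×30″, 20×60″, 10×180″), followed by CT for anatomy and attenuation. Data were corrected for uniformity, scatter and attenuation and reconstructed by MLEM (30 iterations) to give regional time-activity curves.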

[2] = Drug uptake in Sprague-Dawley rat olfactory bulb at 24.1 MBq, iv measured for 1 to 3 mins by PET analysis; assay type: ADME, organism-based; conditions: in vivo; summary of the method: as §1
Thalamus [3] = assay: Drug uptake in Sprague-Dawley rat thalamus at 24.1 MBq, iv measured within 20 mins by PET analysis; assay type: ADME, organism-based; conditions: in vivo; summary of the method: as §1
[4] = Metabolic stability in Sprague-Dawley rat plasma assessed as intact compound level at 24.1 MBq, iv after 50 mins by gamma counting analysis; assay type: ADME, organism-based; conditions: read-out: Stability
Liver = assay: Biodistribution in Sprague-Dawley rat liver at 27.4 to 48.1 MBq after 1 to 40 mins by gamma counting analysis; assay type: ADME, organism-based; conditions: in vivo
Summary of the method: (§2)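 Male Sprague Dawley rats (300–500 g) given the radioligand i.v. (27.4–48.1 MBq/animal) in 10% ethanol/saline. Three rats were sacrificed at each of 1, 5, 10, 20 and 40 min. Harvested tissues were weighed and gamma-counted. Counts were corrected for decay and injected activity and expressed as %ID/g tissue.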

Lung = assay: Biodistribution in Sprague-Dawley rat lung at 27.4 to 48.1 MBq after 1 to 40 mins by gamma counting analysis; assay type: ADME, organism-based; conditions: in vivo; summary of the method: as §2
Hippocampus [5] = assay: Drug uptake in Sprague-Dawley rat hippocampus at 24.1 MBq, iv measured within 20 mins by PET analysis; assay type: ADME, organism-based; conditions: in vivo; summary of the method: as §1
Heart = assay: Biodistribution in Sprague-Dawley rat heart at 27.4 to 48.1 MBq after 1 to 40 mins by gamma counting analysis; assay type: ADME, organism-based; conditions: in vivo; summary of the method: as §2
Thalamus [6] = assay: Drug uptake in Sprague-Dawley rat thalamus at 24.1 MBq, iv measured for 1 to 3 mins by PET analysis; assay type: ADME, organism-based; conditions: in vivo; summary of the method: as §1
Kidney = assay: Biodistribution in Sprague-Dawley rat kidney at 27.4 to 48.1 MBq after 1 to 40 mins by gamma counting analysis; assay type: ADME, organism-based; conditions: in vivo; summary of the method: as §2
[7] = Reduction in drug uptake in Sprague-Dawley rat whole brain at 24.1 MBq, iv after 2 to 15 mins by PET analysis in presence of mGlu4 blocker N-(3-(Difluoromethoxy)phenyl)-2-picolinamide hydrochloride salt; assay type: ADME, organism-based; conditions: in vivo
Summary of the method: (§3)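 Rats were pretreated with the mGlu4 blocker (10 mg/kg i.p., in 10% ethanol/10% Tween-20 in water) 30 min before i.v. radioligand. Anesthetized rats were imaged by 60-min dynamic PET with CT attenuation correction and MLEM reconstruction. Uptake at 2–15 min was compared with control scans, and percent change was calculated per brain region.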

[8] = Metabolic stability in Sprague-Dawley rat plasma assessed as intact compound level at 24.1 MBq, iv after 5 mins by gamma counting analysis; assay type: ADME, organism-based; conditions: read-out: Stability
Summary of the method: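 Femoral arterial blood was drawn from three rats at 5, 25 and 55 min after i.v. radioligand and centrifuged. Plasma was mixed 1:1 with acetonitrile and centrifuged to remove protein. The supernatant was loaded on a phenyl SPE cartridge and eluted with an acetonitrile–0.1% TFA/water gradient (0–100% acetonitrile) to separate intact tracer.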

Striatum [9] = assay: Reduction in drug uptake in Sprague-Dawley rat striatum at 24.1 MBq, iv after 2 to 15 mins by PET analysis in presence of mGlu4 blocker N-(3-(Difluoromethoxy)phenyl)-2-picolinamide hydrochloride salt; assay type: ADME, organism-based; conditions: in vivo; summary of the method: as §3
Cerebellum [10] = assay: Drug uptake in Sprague-Dawley rat cerebellum at 24.1 MBq, iv measured for 1 to 3 mins by PET analysis; assay type: ADME, organism-based; conditions: in vivo; summary of the method: as §1
Hippocampus [11] = assay: Reduction in drug uptake in Sprague-Dawley rat hippocampus at 24.1 MBq, iv after 2 to 15 mins by PET analysis in presence of mGlu5 blocker MTEP hydrochloride; assay type: ADME, organism-based; conditions: in vivo
Summary of the method: (§4)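 MTEP·HCl (5 mg/kg, in sterile water) was injected into the tail vein 2 min before i.v. radioligand. Anesthetized rats were imaged by 60-min dynamic PET with CT attenuation correction and MLEM reconstruction. Uptake at 2–15 min was compared with control scans, and percent change was calculated per brain region.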

Cerebellum [12] = assay: Reduction in drug uptake in Sprague-Dawley rat cerebellum at 24.1 MBq, iv after 2 to 15 mins by PET analysis in presence of mGlu4 blocker N-(3-(Difluoromethoxy)phenyl)-2-picolinamide hydrochloride salt; assay type: ADME, organism-based; conditions: in vivo; summary of the method: as §3
[13] = Reduction in drug uptake in Sprague-Dawley rat whole brain at 24.1 MBq, iv after 2 to 15 mins by PET analysis in presence of mGlu5 blocker MTEP hydrochloride; assay type: ADME, organism-based; conditions: in vivo; summary of the method: as §4
Striatum [14] = assay: Drug uptake in Sprague-Dawley rat striatum at 24.1 MBq, iv measured within 20 mins by PET analysis; assay type: ADME, organism-based; conditions: in vivo; summary of the method: as §1
[15] = Octanol-PBS buffer partition coefficient, log D of the compound at pH 7.4 by gamma counting analysis; assay type: physicochemical
Summary of the method: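 Radiotracer was partitioned between PBS and octanol by vortexing 2 min, then centrifuging at >8000 rpm for 2 min. Octanol was serially re-extracted into fresh PBS across six tube sets. Phases were gamma-counted with decay correction. logD = log(octanol activity × 10 / PBS activity).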

Hippocampus [16] = assay: Drug uptake in Sprague-Dawley rat hippocampus at 24.1 MBq, iv measured for 1 to 3 mins by PET analysis; assay type: ADME, organism-based; conditions: in vivo; summary of the method: as §1
Hippocampus [17] = assay: Reduction in drug uptake in Sprague-Dawley rat hippocampus at 24.1 MBq, iv after 2 to 15 mins by PET analysis in presence of mGlu4 blocker N-(3-(Difluoromethoxy)phenyl)-2-picolinamide hydrochloride salt; assay type: ADME, organism-based; conditions: in vivo; summary of the method: as §3
Brain = assay: Biodistribution in Sprague-Dawley rat brain at 27.4 to 48.1 MBq after 1 to 40 mins by gamma counting analysis; assay type: ADME, organism-based; conditions: in vivo; summary of the method: as §2
Muscle tissue = assay: Biodistribution in Sprague-Dawley rat muscle at 27.4 to 48.1 MBq after 1 to 40 mins by gamma counting analysis; assay type: ADME, organism-based; conditions: in vivo; summary of the method: as §2
Cerebellum [18] = assay: Drug uptake in Sprague-Dawley rat cerebellum at 24.1 MBq, iv measured within 20 mins by PET analysis; assay type: ADME, organism-based; conditions: in vivo; summary of the method: as §1
Striatum [19] = assay: Drug uptake in Sprague-Dawley rat striatum at 24.1 MBq, iv measured for 1 to 3 mins by PET analysis; assay type: ADME, organism-based; conditions: in vivo; summary of the method: as §1
Blood = assay: Biodistribution in Sprague-Dawley rat blood at 27.4 to 48.1 MBq after 1 to 40 mins by gamma counting analysis; assay type: ADME, organism-based; conditions: in vivo; summary of the method: as §2
Striatum [20] = assay: Reduction in drug uptake in Sprague-Dawley rat striatum at 24.1 MBq, iv after 2 to 15 mins by PET analysis in presence of mGlu5 blocker MTEP hydrochloride; assay type: ADME, organism-based; conditions: in vivo; summary of the method: as §4
[21] = target: Metabotropic glutamate receptor 5 (Homo sapiens) (UniProt P41594); assay: Antagonist activity at mGlu5a receptor (unknown origin) expressed in CHO cells assessed as inhibition of glutamate-induced inositol phosphate accumulation at 10 uM after 45 mins by liquid scintillation counting analysis relative to control; assay type: functional, cell-based
[22] = target: Metabotropic glutamate receptor 8 (Homo sapiens) (UniProt O00222); assay: Antagonist activity at mGlu8 receptor (unknown origin) expressed in CHO cells assessed as inhibition of glutamate-induced inositol phosphate accumulation at 10 uM after 45 mins by liquid scintillation counting analysis relative to control; assay type: functional, cell-based
[23] = target: Metabotropic glutamate receptor 5 (Homo sapiens) (UniProt P41594); assay: Agonist activity at mGlu5a receptor (unknown origin) expressed in CHO cells assessed as induction of inositol phosphate accumulation at 10 uM after 45 mins by liquid scintillation counting analysis relative to control; assay type: functional, cell-based
Summary of the method: (§5)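 Stably transfected CHO cells grown to confluency (3–4 days), then labelled overnight with myo-[3H]inositol in glutamine-free medium. Compound at 10 μM, 45 min at 37°C, in Locke's buffer pH 7.4 with 20 mM LiCl. IPs extracted with 0.1 M HCl, separated by anion exchange, counted by liquid scintillation. Result given as % of maximal agonist activity. Duplicates in two experiments on different passages.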

[24] = target: Metabotropic glutamate receptor 8 (Homo sapiens) (UniProt O00222); assay: Agonist activity at mGlu8 receptor (unknown origin) expressed in CHO cells assessed as induction of inositol phosphate accumulation at 10 uM after 45 mins by liquid scintillation counting analysis relative to control; assay type: functional, cell-based; summary of the method: as §5

Sequence of Metabotropic glutamate receptor 8 (Homo sapiens) (O00222 whole entry): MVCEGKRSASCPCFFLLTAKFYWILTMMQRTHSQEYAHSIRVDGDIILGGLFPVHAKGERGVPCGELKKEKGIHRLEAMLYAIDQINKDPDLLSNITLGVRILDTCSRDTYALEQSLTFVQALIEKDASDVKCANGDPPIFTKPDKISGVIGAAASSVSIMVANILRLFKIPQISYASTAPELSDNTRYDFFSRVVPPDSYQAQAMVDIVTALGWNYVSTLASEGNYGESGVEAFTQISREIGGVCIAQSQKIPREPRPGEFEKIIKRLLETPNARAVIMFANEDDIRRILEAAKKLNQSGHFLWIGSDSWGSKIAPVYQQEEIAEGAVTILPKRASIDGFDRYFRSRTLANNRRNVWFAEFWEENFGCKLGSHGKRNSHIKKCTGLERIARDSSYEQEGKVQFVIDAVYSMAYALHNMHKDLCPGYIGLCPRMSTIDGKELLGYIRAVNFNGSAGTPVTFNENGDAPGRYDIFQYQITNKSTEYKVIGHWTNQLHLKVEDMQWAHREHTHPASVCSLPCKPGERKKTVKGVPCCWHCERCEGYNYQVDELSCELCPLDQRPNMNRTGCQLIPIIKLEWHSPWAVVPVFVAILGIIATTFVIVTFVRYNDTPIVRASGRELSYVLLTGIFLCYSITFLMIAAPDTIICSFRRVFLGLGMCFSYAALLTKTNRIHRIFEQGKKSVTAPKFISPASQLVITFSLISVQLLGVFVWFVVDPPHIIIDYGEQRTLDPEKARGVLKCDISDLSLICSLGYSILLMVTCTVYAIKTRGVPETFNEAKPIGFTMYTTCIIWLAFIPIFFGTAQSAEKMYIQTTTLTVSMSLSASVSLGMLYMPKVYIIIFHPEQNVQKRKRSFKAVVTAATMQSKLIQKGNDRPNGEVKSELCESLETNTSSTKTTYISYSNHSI
Sequence of Metabotropic glutamate receptor 5 (Homo sapiens) (P41594 21-1212 limits assumed): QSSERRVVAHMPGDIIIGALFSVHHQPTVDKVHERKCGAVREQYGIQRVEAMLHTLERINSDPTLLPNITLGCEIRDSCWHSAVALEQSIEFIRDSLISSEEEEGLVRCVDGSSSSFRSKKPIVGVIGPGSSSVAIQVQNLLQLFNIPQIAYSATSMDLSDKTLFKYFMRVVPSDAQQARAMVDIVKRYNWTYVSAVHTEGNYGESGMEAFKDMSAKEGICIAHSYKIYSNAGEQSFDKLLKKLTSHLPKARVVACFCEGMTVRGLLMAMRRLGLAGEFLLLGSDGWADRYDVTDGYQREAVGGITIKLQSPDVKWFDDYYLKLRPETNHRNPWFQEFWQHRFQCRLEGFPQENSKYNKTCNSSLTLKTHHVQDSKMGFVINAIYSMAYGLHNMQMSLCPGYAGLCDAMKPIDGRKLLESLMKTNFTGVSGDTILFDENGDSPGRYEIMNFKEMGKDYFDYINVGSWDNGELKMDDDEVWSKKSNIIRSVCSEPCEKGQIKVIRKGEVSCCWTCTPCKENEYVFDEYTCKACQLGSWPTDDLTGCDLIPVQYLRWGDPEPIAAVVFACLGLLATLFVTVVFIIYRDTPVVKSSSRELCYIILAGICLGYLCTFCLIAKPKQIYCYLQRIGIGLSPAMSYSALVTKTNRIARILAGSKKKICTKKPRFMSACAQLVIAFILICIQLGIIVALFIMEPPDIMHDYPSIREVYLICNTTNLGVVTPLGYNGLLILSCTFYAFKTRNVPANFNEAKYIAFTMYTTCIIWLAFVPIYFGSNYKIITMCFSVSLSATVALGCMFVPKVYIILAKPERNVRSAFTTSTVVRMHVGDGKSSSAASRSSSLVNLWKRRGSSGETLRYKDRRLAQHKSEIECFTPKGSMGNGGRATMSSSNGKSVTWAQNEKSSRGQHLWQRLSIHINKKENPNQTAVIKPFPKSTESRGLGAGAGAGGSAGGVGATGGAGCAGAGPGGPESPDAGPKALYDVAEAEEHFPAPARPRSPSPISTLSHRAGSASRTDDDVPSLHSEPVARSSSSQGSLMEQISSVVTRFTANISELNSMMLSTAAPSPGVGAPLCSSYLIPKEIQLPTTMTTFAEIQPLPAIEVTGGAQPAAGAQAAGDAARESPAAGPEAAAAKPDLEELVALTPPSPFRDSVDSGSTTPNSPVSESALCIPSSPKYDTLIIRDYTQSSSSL

[11CH3]Oc1cc(NC(=O)c2ccccn2)ccc1Cl
Drug uptake [1]: Not Active | Drug uptake [2]: Active | Drug uptake (Thalamus [3]): Not Active | remaining at 50 min [4]: 10% | Drug uptake (Liver): > 1 % ID/g | Drug uptake (Lung): < 1 % ID/g | Drug uptake (Hippocampus [5]): Not Active | Drug uptake (Heart): < 1 % ID/g | Drug uptake (Thalamus [6]): Active | Drug uptake (Kidney): > 1 % ID/g | Drug uptake [7]: Active | remaining at 5 min [8]: 30% | Drug uptake (Striatum [9]): Active | Drug uptake (Cerebellum [10]): Active | Drug uptake (Hippocampus [11]): Active | Drug uptake (Cerebellum [12]): Active | Drug uptake [13]: Active | Drug uptake (Striatum [14]): Not Active | logD [15]: 3.09 | Drug uptake (Hippocampus [16]): Active | Drug uptake (Hippocampus [17]): Active | Drug uptake (Brain): < 1 % ID/g | Drug uptake (Muscle tissue): < 1 % ID/g | Drug uptake (Cerebellum [18]): Not Active | Drug uptake (Striatum [19]): Active | Drug uptake (Blood): < 1 % ID/g | Drug uptake (Striatum [20]): Active

COc1cc(NC(=O)c2ccccn2)ccc1Cl
inhibition [21]: 51% | inhibition [22]: -5% | Activity [23]: -15% | Activity [24]: 13%
